Laboratory results: ChEMBL document CHEMBL4251593, “Nontoxic combretafuranone analogues with high in vitro antibacterial activity” (Eur J Med Chem, 2018)
In brackets after ≈: the same amount, converted by molar mass. Activity calls are given as the source filed them. The calls are words filed in the database; no cut-off is given here.

Columns and labels:
[1] = system: Staphylococcus epidermidis; experiment: Antibacterial activity against Staphylococcus epidermidis HK6966/08 clinical isolate after 24 hrs by microdilution assay; type: functional; details: HK6966/08, 24 h
HL-60 [2] = experiment: Induction of apoptosis in human HL60 cells assessed as caspase 3/7 activity after 24 hrs by caspase-glo luminescent assay; type: cell-based; details: HL-60, 24 h
Outline: (§1)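 Cells were seeded at 500 per well in their growth media and exposed to 12 concentrations from 40 µM to 1 nM, delivered from DMSO, in triplicate. After 24 h, caspase-3/7 activity was read by Caspase-Glo luminescence. Data were normalized and ED50 was fitted by variable-slope nonlinear regression.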

TERT-RPE1 [3] = experiment: Induction of apoptosis in human RPE1 cells assessed as caspase 3/7 activity after 24 hrs by caspase-glo luminescent assay; type: cell-based; details: RPE-1, 24 h; outline: as §1
Aspergillus fumigatus = experiment: Antifungal activity against Aspergillus fumigatus 231 up to 1 mM after 24 to 48 hrs by microdilution assay; type: functional, organism-based
Outline: (§2)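 Fungal microdilution following modified CLSI M27-A3/M38-A2, in RPMI 1640 with L-glutamine and 0.165 M MOPS at pH 7.0, with DMSO no more than 2% final. Compounds were 2-fold serially diluted from 2000 to 0.488 µmol/l. The inoculum was 5×10^3 cfu/ml. Incubation was at 35 °C, read visually at 24/48 h (T. mentagrophytes at 72/120 h). MIC was IC80 for yeasts and IC50 for filamentous fungi, determined twice in duplicate.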

HL-60 [4] = experiment: Cytotoxicity against human HL60 cells assessed as reduction in cell viability after 48 hrs by ATPlite-based luminescent assay; details: HL-60, 48 h
Outline: (§3)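 Cells were grown […] with 10% FBS, glutamax, NEAA and pen/strep at 37 °C, 5% CO2. Media were DMEM for RPE-1, HepG2 and BJ (BJ plus 10 ng/ml bFGF), F-12K for PC3, and IMDM for K562/HL-60. Cells were seeded at 500 per well and dosed from DMSO at 12 concentrations, 40 µM to 1 nM, in triplicate. After 48 h, intracellular ATP was read by luminescence. ED50 was obtained by variable-slope nonlinear regression.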

Candida albicans [5] = experiment: Antifungal activity against Candida albicans ATCC 90028 up to 1 mM after 24 to 48 hrs by microdilution assay; type: functional, organism-based; outline: as §2
Candida tropicalis = experiment: Antifungal activity against Candida tropicalis 156 clinical isolate up to 1 mM after 24 to 48 hrs by microdilution assay; type: functional, organism-based; outline: as §2
Klebsiella pneumoniae [6] = experiment: Antibacterial activity against Klebsiella pneumoniae HK14368/08 clinical isolate after 24 hrs by microdilution assay; type: functional; details: HK14368/08, 24 h
Staphylococcus aureus [7] = experiment: Antibacterial activity against Staphylococcus aureus ATCC 6538 after 24 hrs by microdilution assay; type: functional; details: ATCC 6538, 24 h
Staphylococcus aureus [8] = experiment: Antibacterial activity against Staphylococcus aureus ATCC 6538 after 48 hrs by microdilution assay; type: functional; details: ATCC 6538, 48 h
TERT-RPE1 [9] = experiment: Cytotoxicity against human RPE1 cells assessed as reduction in cell viability after 48 hrs by ATPlite-based luminescent assay; details: RPE-1, 48 h; outline: as §3
Klebsiella pneumoniae [10] = experiment: Antibacterial activity against Klebsiella pneumoniae HK14368/08 clinical isolate after 48 hrs by microdilution assay; type: functional; details: HK14368/08, 48 h
Pichia kudriavzevii [11] = experiment: Antifungal activity against Candida krusei ATCC 6258 up to 1 mM after 24 to 48 hrs by microdilution assay; type: functional, organism-based; outline: as §2
Candida albicans [12] = experiment: Antifungal activity against Candida albicans ATCC 44859 up to 1 mM after 24 to 48 hrs by microdilution assay; type: functional, organism-based; outline: as §2
[13] = system: Staphylococcus epidermidis; experiment: Antibacterial activity against Staphylococcus epidermidis HK6966/08 clinical isolate after 48 hrs by microdilution assay; type: functional; details: HK6966/08, 48 h
Pichia kudriavzevii [14] = experiment: Antifungal activity against Candida krusei E28 clinical isolate up to 1 mM after 24 to 48 hrs by microdilution assay; type: functional, organism-based; outline: as §2
PC-3 [15] = experiment: Cytotoxicity against human PC3 cells assessed as reduction in cell viability after 48 hrs by ATPlite-based luminescent assay; details: PC-3, 48 h; outline: as §3
Clavispora lusitaniae = experiment: Antifungal activity against Candida lusitaniae 2446/I clinical isolate up to 1 mM after 24 to 48 hrs by microdilution assay; type: functional, organism-based; outline: as §2
Staphylococcus aureus [16] = experiment: Antibacterial activity against methicillin-resistant Staphylococcus aureus HK5996/08 clinical isolate after 24 hrs by microdilution assay; type: functional; details: HK5996/08, 24 h
Pseudomonas aeruginosa [17] = experiment: Antibacterial activity against Pseudomonas aeruginosa ATCC 9027 after 48 hrs by microdilution assay; type: functional; details: ATCC 9027, 48 h
Outline: (§4)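 Broth microdilution in Mueller-Hinton medium buffered to pH 7.4 (±0.2), with DMSO as diluent at no more than 2% final. Compounds were tested as 2-fold serial dilutions from 2000 to 0.488 µmol/l. The inoculum was 0.5 McFarland (1.5×10^8 cfu/ml). Plates were held at 37 °C and read visually at 24 and 48 h. MIC was taken as 95% growth inhibition versus control, determined twice in duplicate.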

[18] = system: Trichophyton mentagrophytes; experiment: Antifungal activity against Trichophyton mentagrophytes 445 up to 1 mM after 72 to 120 hrs by microdilution assay; type: functional, organism-based; outline: as §2
Candida parapsilosis = experiment: Antifungal activity against Candida parapsilosis ATCC 22019 up to 1 mM after 24 to 48 hrs by microdilution assay; type: functional, organism-based; outline: as §2
Pseudomonas aeruginosa [19] = experiment: Antibacterial activity against Pseudomonas aeruginosa ATCC 9027 after 24 hrs by microdilution assay; type: functional; details: ATCC 9027, 24 h; outline: as §4
Escherichia coli [20] = experiment: Antibacterial activity against Escherichia coli ATCC 8739 after 48 hrs by microdilution assay; type: functional; details: ATCC 8739, 48 h; outline: as §4
HepG2 [21] = experiment: Induction of apoptosis in human HepG2 cells assessed as caspase 3/7 activity after 24 hrs by caspase-glo luminescent assay; type: cell-based; details: HepG2, 24 h; outline: as §1
Trichosporon asahii = experiment: Antifungal activity against Trichosporon asahii 1188 clinical isolate up to 1 mM after 24 to 48 hrs by microdilution assay; type: functional, organism-based; outline: as §2
Enterococcus sp. [22] = experiment: Antibacterial activity against Enterococcus sp. HK14365/08 clinical isolate after 48 hrs by microdilution assay; type: functional; details: HK14365/08, 48 h
PC-3 [23] = experiment: Induction of apoptosis in human PC3 cells assessed as caspase 3/7 activity after 24 hrs by caspase-glo luminescent assay; type: cell-based; details: PC-3, 24 h; outline: as §1
Klebsiella pneumoniae [24] = experiment: Antibacterial activity against Klebsiella pneumoniae HK11750/08 clinical isolate after 24 hrs by microdilution assay; type: functional; details: HK11750/08, 24 h
MCF7 = experiment: Cytotoxicity against human MCF7 cells assessed as reduction in cell viability after 48 hrs by ATPlite-based luminescent assay; details: MCF7, 48 h
Nakaseomyces glabratus = experiment: Antifungal activity against Candida glabrata 20/I clinical isolate up to 1 mM after 24 to 48 hrs by microdilution assay; type: functional, organism-based; outline: as §2
HepG2 [25] = experiment: Cytotoxicity against human HepG2 cells assessed as reduction in cell viability after 48 hrs by ATPlite-based luminescent assay; details: HepG2, 48 h; outline: as §3
Staphylococcus aureus [26] = experiment: Antibacterial activity against methicillin-resistant Staphylococcus aureus HK5996/08 clinical isolate after 48 hrs by microdilution assay; type: functional; details: HK5996/08, 48 h
BJ = experiment: Cytotoxicity against human BJ cells assessed as reduction in cell viability after 48 hrs by ATPlite-based luminescent assay; outline: as §3
K562 [27] = experiment: Induction of apoptosis in human K562 cells assessed as caspase 3/7 activity after 24 hrs by caspase-glo luminescent assay; type: cell-based; details: K562, 24 h; outline: as §1
Enterococcus sp. [28] = experiment: Antibacterial activity against Enterococcus sp. HK14365/08 clinical isolate after 24 hrs by microdilution assay; type: functional; details: HK14365/08, 24 h
Klebsiella pneumoniae [29] = experiment: Antibacterial activity against Klebsiella pneumoniae HK11750/08 clinical isolate after 48 hrs by microdilution assay; type: functional; details: HK11750/08, 48 h
K562 [30] = experiment: Cytotoxicity against human K562 cells assessed as reduction in cell viability after 48 hrs by ATPlite-based luminescent assay; details: K562, 48 h; outline: as §3
Lichtheimia corymbifera = experiment: Antifungal activity against Absidia corymbifera 272 up to 1 mM after 24 to 48 hrs by microdilution assay; type: functional, organism-based; outline: as §2
Escherichia coli [31] = experiment: Antibacterial activity against Escherichia coli ATCC 8739 after 24 hrs by microdilution assay; type: functional; details: ATCC 8739, 24 h; outline: as §4

Row | Structure (SMILES) | MIC95 [1] [µM] | IC50 (HL-60 [2]) [µM] | IC50 (TERT-RPE1 [3]) [µM] | Activity (Aspergillus fumigatus) | IC50 (HL-60 [4]) [µM] | Activity (Candida albicans [5]) | Activity (Candida tropicalis) | MIC95 (Klebsiella pneumoniae [6]) [µM] | MIC95 (Staphylococcus aureus [7]) [µM] | MIC95 (Staphylococcus aureus [8]) [µM] | IC50 (TERT-RPE1 [9]) [µM] | MIC95 (Klebsiella pneumoniae [10]) [µM] | Activity (Pichia kudriavzevii [11]) | Activity (Candida albicans [12]) | MIC95 [13] [µM] | Activity (Pichia kudriavzevii [14]) | IC50 (PC-3 [15]) [µM] | Activity (Clavispora lusitaniae) | MIC95 (Staphylococcus aureus [16]) [µM] | MIC95 (Pseudomonas aeruginosa [17]) [µM] | further results
1 | O=C1OCC(c2ccccc2)=C1c1ccc(Br)cc1 | 31.2 (≈ 9.85 µg/mL) | > 40 | > 40 | inactive | > 40 | inactive | inactive | > 1000 | 3.9 (≈ 1.23 µg/mL) | 15.6 (≈ 4.92 µg/mL) | > 40 | > 1000 | inactive | inactive | 62.5 (≈ 19.7 µg/mL) | inactive | > 40 | inactive | 31.2 (≈ 9.85 µg/mL) | > 1000 | Activity [18]: inactive; Activity (Candida parapsilosis): inactive; MIC95 (Pseudomonas aeruginosa [19]): > 1000 µM; MIC95 (Escherichia coli [20]): > 1000 µM; IC50 (HepG2 [21]): > 40 µM; Activity (Trichosporon asahii): inactive; MIC95 (Enterococcus sp. [22]): > 1000 µM; IC50 (PC-3 [23]): > 40 µM; MIC95 (Klebsiella pneumoniae [24]): > 1000 µM; IC50 (MCF7): > 40 µM; Activity (Nakaseomyces glabratus): inactive; IC50 (HepG2 [25]): > 40 µM; MIC95 (Staphylococcus aureus [26]): 62.5 µM (≈ 19.7 µg/mL); IC50 (BJ): > 40 µM; IC50 (K562 [27]): > 40 µM; MIC95 (Enterococcus sp. [28]): > 1000 µM; MIC95 (Klebsiella pneumoniae [29]): > 1000 µM; IC50 (K562 [30]): > 40 µM; Activity (Lichtheimia corymbifera): inactive; MIC95 (Escherichia coli [31]): > 1000 µM
2 | Cc1ccc(C2=C(c3ccc(Br)cc3)C(=O)OC2(CO)CO)cc1 | 62.5 (≈ 24.3 µg/mL) | > 40 | > 40 | inactive | > 40 | inactive | inactive | > 500 | 0.98 (≈ 0.381 µg/mL) | 3.9 (≈ 1.52 µg/mL) | > 40 | > 500 | inactive | inactive | 500 (≈ 195 µg/mL) | inactive | > 40 | inactive | 250 (≈ 97.3 µg/mL) | > 500 | Activity [18]: inactive; Activity (Candida parapsilosis): inactive; MIC95 (Pseudomonas aeruginosa [19]): > 500 µM; MIC95 (Escherichia coli [20]): > 500 µM; IC50 (HepG2 [21]): > 40 µM; Activity (Trichosporon asahii): inactive; MIC95 (Enterococcus sp. [22]): > 500 µM; IC50 (PC-3 [23]): > 40 µM; MIC95 (Klebsiella pneumoniae [24]): > 500 µM; IC50 (MCF7): > 40 µM; Activity (Nakaseomyces glabratus): inactive; IC50 (HepG2 [25]): > 40 µM; MIC95 (Staphylococcus aureus [26]): 500 µM (≈ 195 µg/mL); IC50 (BJ): > 40 µM; IC50 (K562 [27]): > 40 µM; MIC95 (Enterococcus sp. [28]): 500 µM (≈ 195 µg/mL); MIC95 (Klebsiella pneumoniae [29]): > 500 µM; IC50 (K562 [30]): > 40 µM; Activity (Lichtheimia corymbifera): inactive; MIC95 (Escherichia coli [31]): > 500 µM
